Measured values: ChEMBL document CHEMBL2169769, “Synthesis and biological characterization of protease-activated prodrugs of doxazolidine” (J Med Chem, 2012)

Assays:
MCF7 [1] = test: Cytotoxicity against human MCF7 cells incubated for 24 hrs measured after 5 days in presence of 0.2 U cathepsin B; format: functional, cell-based
How it was run: (§1)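 Cells seeded 1000/well, adhered overnight, then serum-free medium with or without plasmin, trypsin, cathepsin B or papain (0.2 U/well), aprotinin (5 µM) or protease inhibitor cocktail (1X). Prodrug 2000–1 nM final, 24 h; then complete medium up to 5 days or control 80% confluence. Formalin fixed, crystal violet, A582; % of control fit to variable-slope sigmoid for IC50.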

HEK-293T = test: Cytotoxicity against human HEK293T cells incubated for 24 hrs measured after 5 day; format: cell-based; how it was run: as §1
[2] = molecular target: Cathepsin B (Homo sapiens) (UniProt P07858); test: Activity of human cathepsin B assessed as compound hydrolysis measuring enzyme specific activity at 50 uM at pH 6.5 in PBS buffer containing 10 mM N-acetylcysteine by RP-HPLC
How it was run: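 Specific activity from hydrolysis time courses at 37 °C with 50 µM substrate. Plasmin in PBS pH 7.4; cathepsin B diluted two-fold in PBS-NAC, reacted in PBS-NAC (10 mM N-acetylcysteine) pH 6.5. Ethanol-quenched aliquots, protein precipitated at −20 °C, RP-HPLC at 480 nm tracking dox release. Linear least-squares slope used; 1 U = 1 µM substrate hydrolysed per min.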

Plasma = test: Stability in human plasma assessed as doxorubicin production at 50 uM incubated over 24 hrs by RP-HPLC; format: ADME, cell-free
How it was run: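 Prodrug diluted to 50 µM final in undiluted plasma from healthy human donors, 37 °C for 24 h. Aliquots at 0.25, 1, 3, 8, 12 and 24 h were quenched with equal-volume ethanol and held at −20 °C overnight; protein was spun out. Supernatant run on RP-HPLC; percent prodrug and dox taken from relative 480 nm absorbance, counting all 480 nm species; triplicate.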

Homo sapiens = species on record: Homo sapiens; test: Selectivity ratio of catalytic efficiency of human plasmin to catalytic efficiency of human cathepsin B
How it was run: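 Michaelis–Menten kinetics with human enzymes and substrate at 10–400 µM, 37 °C. Plasmin: 0.2 U in PBS pH 7.4 for 4 min. Cathepsin B: 0.08 U in PBS with 10 mM N-acetylcysteine, pH 6.5, for 20 min. Quenched with ethanol, held at −20 °C ≥2 h, centrifuged. Dox release read by RP-HPLC at 480 nm. Rates (µM/min) fit by non-linear least squares; triplicate.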

Bos taurus = species on record: Bos taurus; test: Activity of bovine trypsin assessed as enzyme specific activity for compound hydrolysis
How it was run: (§2)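 50 µM prodrug incubated at 37 °C with enzyme: trypsin in PBS; papain diluted two-fold in PBS-NAC (PBS + 10 mM N-acetylcysteine), reacted in PBS-NAC pH 6.5. Aliquots quenched in equal volume ethanol, −20 °C ≥2 h, centrifuged; supernatant RP-HPLC at 480 nm for substrate loss and dox gain. Slope of linear fit gives activity; 1 U = 1 µM prodrug hydrolysed per min.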

Papain (Carica papaya) = molecular target: T1, Papain (Carica papaya) (UniProt P00784); test: Activity of papaya papain assessed as compound hydrolysis measuring enzyme specific activity at 50 uM at pH 6.5 in PBS buffer containing 10 mM N-acetylcysteine by RP-HPLC; how it was run: as §2
T1 sequence (whole entry): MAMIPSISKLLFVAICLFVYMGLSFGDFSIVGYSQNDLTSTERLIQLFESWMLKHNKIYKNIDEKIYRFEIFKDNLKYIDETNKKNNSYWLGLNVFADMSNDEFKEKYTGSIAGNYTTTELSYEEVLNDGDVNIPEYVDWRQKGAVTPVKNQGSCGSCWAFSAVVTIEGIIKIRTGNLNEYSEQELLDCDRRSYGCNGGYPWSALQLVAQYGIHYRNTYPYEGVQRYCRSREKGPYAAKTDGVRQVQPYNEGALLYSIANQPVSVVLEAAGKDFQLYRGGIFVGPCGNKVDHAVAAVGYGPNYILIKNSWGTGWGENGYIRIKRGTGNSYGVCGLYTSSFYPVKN

[3] = Cytotoxicity against human L3.3 cells incubated for 24 hrs measured after 5 days in presence of 0.2 U human plasmin; format: functional, cell-based; how it was run: as §1
[4] = Prodrug conversion assessed as release dozax at 50 uM at pH 7.4 in PBS buffer in presence of human plasmin after 2 hrs by RP-HPLC; format: ADME; details: pH 7.4, 2 h
How it was run: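 50 µM prodrug with 1.2 µg/mL human plasmin in PBS pH 7.4 at 37 °C. Samples taken over time, ethanol-quenched, analysed by RP-HPLC at 480 nm for prodrug and dox; repeated runs fit to single-exponential association model.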

MIA PaCa-2 [5] = test: Drug uptake in human MIAPaCa2 cells increase in compound uptake-induced anthracycline fluorescence in absence of plasmin at 0.5 uM up to 5 hrs by flow cytometry relative to untreated control; format: ADME, cell-based; details: mia paca-2, 5 h
How it was run: (§3)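 MCF-7 or MiaPaCa-2 plated 250,000/well, adhered overnight, switched to serum-free medium with 0.5 µM prodrug alone or plus 0.2 U human plasmin (final) for up to 5 h. Trypsinised cells read by flow cytometry (FL3) for anthracycline fluorescence; mean values expressed as fold over untreated cells.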

MCF7 [6] = test: Cytotoxicity against human MCF7 cells incubated for 24 hrs measured after 5 days in presence of 5 uM aprotinin; format: functional, cell-based; how it was run: as §1
BXPC-3 = test: Cytotoxicity against human BxPC3 cells incubated for 24 hrs measured after 5 days; format: functional, cell-based; how it was run: as §1
MCF7 [7] = test: Cytotoxicity against human MCF7 cells incubated for 24 hrs measured after 5 days in presence of 0.2 U papain; format: functional, cell-based; how it was run: as §1
MIA PaCa-2 [8] = test: Cytotoxicity against human MIAPaCa2 cells incubated for 24 hrs measured after 5 days in presence of 0.2 U trypsin; format: functional, cell-based; how it was run: as §1
[9] = molecular target: Cathepsin B (Homo sapiens) (UniProt P07858); test: Activity of human cathepsin B assessed as enzyme catalytic efficiency for compound hydrolysis at 50 uM at pH 6.5 in PBS buffer containing 10 mM N-acetylcysteine by RP-HPLC
How it was run: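 Michaelis-Menten kinetics, substrate 10–400 µM at 37 °C. Plasmin: 0.2 U, PBS pH 7.4, 4 min. Cathepsin B: 0.08 U, PBS-NAC pH 6.5, 20 min. Quenched with equal volume ethanol, −20 °C ≥2 h, centrifuged, supernatant RP-HPLC at 480 nm. Rates (µM/min) fit by non-linear least squares; triplicates.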

[10] = Cytotoxicity against human L3.5.cells incubated for 24 hrs measured after 5 days in presence of 0.2 U human plasmin; format: functional, cell-based; how it was run: as §1
MCF7 [11] = test: Drug uptake in human MCF7 cells increase in compound uptake-induced anthracycline fluorescence in presence of plasmin at 0.5 uM after 4 to 5 hrs by flow cytometry relative to untreated control; format: ADME, cell-based; details: mcf7, 0.5 µM; how it was run: as §3
MIA PaCa-2 [12] = test: Drug uptake in human MIAPaCa2 cells increase in compound uptake-induced anthracycline fluorescence in presence of plasmin at 0.5 uM after 4 to 5 hrs by flow cytometry relative to untreated control; format: ADME, cell-based; details: mia paca-2, 0.5 µM; how it was run: as §3
MCF7 [13] = test: Cytotoxicity against human MCF7 cells incubated for 24 hrs measured after 5 days in presence of 0.2 U trypsin; format: functional, cell-based; how it was run: as §1
MIA PaCa-2 [14] = test: Cytotoxicity against human MIAPaCa2 cells incubated for 24 hrs measured after 5 days in presence of complete protease inhibitor cocktail; format: functional, cell-based; how it was run: as §1
MCF7 [15] = test: Cytotoxicity against human MCF7 cells incubated for 24 hrs measured after 5 days in presence of complete protease inhibitor cocktail; format: functional, cell-based; how it was run: as §1
MIA PaCa-2 [16] = test: Cytotoxicity against human MIAPaCa2 cells incubated for 24 hrs measured after 5 days in presence of 0.2 U plasmin; format: functional, cell-based; how it was run: as §1

## COc1cccc2c1C(=O)c1c(O)c3c(c(O)c1C2=O)C[C@@](O)(C(=O)CO)C[C@@H]3O[C@H]1C[C@H]2[C@H](OCN2C(=O)OCc2ccc(NC(=O)[C@H](CCCCN)NC(=O)[C@H](Cc3ccccc3)NC(=O)[C@@H](C)NC(=O)CNC(C)=O)cc2)[C@H](C)O1.O=P(O)(O)O
MCF7 [1]
  IC50: 120 nM
HEK-293T
  IC50: 200 nM
[2]
  Activity: 1040 U/mg
Plasma
  Stability: Stable
Homo sapiens
  Ratio: > 3
Bos taurus
  Activity: 4340 U/mg
Papain (Carica papaya)
  Activity: 890 U/mg
[3]
  IC50: 3.98 nM
[4]
  Drug metabolism: Active
MIA PaCa-2 [5]
  fold change (FC): 2
MCF7 [6]
  IC50: 295 nM
BXPC-3
  IC50: 1000 nM
MCF7 [7]
  IC50: 60.3 nM
MIA PaCa-2 [8]
  IC50: 26.3 nM
[9]
  Activity: 4.59 ×10³ /M/s
[10]
  IC50: 2.63 nM
MCF7 [11]
  fold change (FC): 7
MIA PaCa-2 [12]
  fold change (FC): 7
MCF7 [13]
  IC50: 31.6 nM
MIA PaCa-2 [14]
  IC50: 398 nM
MCF7 [15]
  IC50: 251 nM
MIA PaCa-2 [16]
  IC50: 23.4 nM
